Screening data as filed in PubChem BioAssay.
The full list was thinned out, with hits kept by preference.
T cruzi growth-1 – inhibitors of T. cruzi proliferation | T. cruzi beta-gal in NIH3T3, GalScreen luminescence, 90 h | inhibition, % at 8.34 µM | 77,000 compounds, 5.9% hits;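 active = mean inhibition above about 93%, with at least 55% of replicates each passing it, limit read from the data, passing the limit was not always enough; inconclusive = only one of those two conditions holds; inactive = neither condition holds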
IDH1 mut inh – IDH1 R132H (human) inhibition; O75874; IDH1 R132H reductase, diaphorase/resazurin fluorescence, 60 min; inhibition, % at 10 µM; 70,000 compounds, 0.18% hits; AID 624101; in the data active = inhibition above about 34%; inconclusive = no clear call, values can overlap the other calls; inactive = below about 11%;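 note: 0% = DMSO and 100% = no enzyme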
KDM4C inh – inhibitors of human demethylase GASC-1 KDM4C. Q9H3R0. GST-KDM4C 2-372, H3K9me3 peptide, LANCE TR-FRET. 96,000 compounds, 0.15% hits. inhibition, % at 12.5 µM. AID 720574;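 active = mean replicate inhibition above about 25%, with at least 55% of replicates also reaching it, limit read from the data, passing the limit was not always enough; inconclusive = only one of those two conditions met; inactive = neither condition met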
Target sequence (Q9H3R0 2-372 limits assumed): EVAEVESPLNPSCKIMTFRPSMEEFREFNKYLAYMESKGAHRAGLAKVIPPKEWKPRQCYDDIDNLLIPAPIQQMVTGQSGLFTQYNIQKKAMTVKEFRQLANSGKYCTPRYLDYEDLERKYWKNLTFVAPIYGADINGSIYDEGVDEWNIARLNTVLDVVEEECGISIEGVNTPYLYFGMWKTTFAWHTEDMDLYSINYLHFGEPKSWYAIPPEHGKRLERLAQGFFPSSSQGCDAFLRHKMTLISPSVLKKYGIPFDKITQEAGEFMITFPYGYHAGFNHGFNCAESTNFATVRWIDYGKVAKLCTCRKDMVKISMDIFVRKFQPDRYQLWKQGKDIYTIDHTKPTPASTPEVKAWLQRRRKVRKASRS
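material = GST-tagged GASC-1 (JMJD2C) catalytic fragment, aa 2-372 | amount = enzyme final amount 10 nM | medium = HEPES buffer, pH 7.5, plus ascorbate | also added = H3K9me3 peptide substrate, Fe(II), 2-oxoglutarate | dosing = single dose | times = 30 min demethylation and 1 h detection at room temperature | detection = LANCE TR-FRET | read-out basis = Fall in 671/618 emission ratio as inhibition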
T cruzi growth-2 – inhibitors of T. cruzi proliferation. shares compounds with T cruzi growth-1. T. cruzi beta-gal in NIH3T3, GalScreen luminescence, 90 h. inhibition, % at 8.35 µM. 5,600 compounds, 72% hits. AID 651739;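 active = mean replicate inhibition above about 95% and at least 55% of replicates individually reaching it, limit read from the data; inconclusive = only one of the two criteria is met; inactive = neither criterion is met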
T cruzi growth-3 – blocks T. cruzi growth in NIH3T3 host cells. shares compounds with T cruzi growth-1. T. cruzi beta-gal in NIH3T3, GalScreen luminescence, 90 h. inhibition, % at 2.09 µM. 5,600 compounds, 21% hits;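 active = mean inhibition above about 95%, with at least 55% of replicates also reaching it, limit read from the data; inconclusive = meets just one of the two conditions; inactive = meets neither condition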;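 note: plate controls were neutral control median for no effect and positive control median for full effect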
NIH3T3 tox – cytotoxicity in mouse NIH/3T3 fibroblasts; shares compounds with T cruzi growth-1; NIH/3T3 viability, CellTiter-Glo ATP luminescence, 90 h; cytotoxicity (signal decrease), % at 8.35 µM; 5,600 compounds, 14% hits;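 active = mean signal decrease across replicates above about 35% based on untreated-well scatter, with enough replicates individually passing, limit read from the data; inconclusive = no rule stated though some were filed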;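 note: 0% = median of neutral control wells and 100% = median of positive control wells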
NIH3T3 tox 2 – NIH/3T3 (mouse) viability loss; NIH/3T3 viability, CellTiter-Glo ATP luminescence, 90 h; 5,600 compounds, 56% hits; shares compounds with T cruzi growth-1; AID 651744; inhibition, % at 24.9 µM;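 active = mean loss of cell viability signal at or above a set limit, and enough replicates individually reaching it; inconclusive = meets only the mean limit or only the replicate share; inactive = meets neither condition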;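 note: 0% = median of neutral control wells and 100% = median of positive control wells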
Starred values were filed as active, the others as inactive; ? = inconclusive; / = not tested or not shown.

SMILES	T cruzi growth-1	IDH1 mut inh	KDM4C inh	T cruzi growth-2	T cruzi growth-3	NIH3T3 tox	NIH3T3 tox 2
C[C@@H]1CCCCO[C@H](CN(C)C(=O)c2ccncc2)[C@@H](C)CN([C@H](C)CO)C(=O)c2cc(NC(=O)CCCCCC(=O)Nc3ccccc3N)ccc2O1	7	17	1	/	/	/	/
CC1CC(=O)C2=C(CCC34OC23C(=O)c2cccc(O)c2C4O)C1 (stereo unspecified)	/	1	/	/	/	/	/
O=C(c1ccc2c(c1)OCO2)N1CCCCN2[C@H](CO)[C@@H](c3ccc(-c4ccccc4)cc3)[C@H]2C1	102*	/	0	86	55	28	68*
COc1cc(OC)c2ccc(=O)oc2c1CC(O)C(C)(C)O (stereo unspecified)	/	0	/	/	/	/	/
CCCNC(=O)N1[C@H](CO)[C@H](c2ccccc2)[C@@H]1CNC(=O)c1cccc(F)c1	98*	/	0	86	33	0	37
Cc1ccc(S(=O)(=O)Nc2ccc3c(c2)C(=O)N([C@@H](C)CO)C[C@@H](C)[C@H](CN(C)S(=O)(=O)c2ccc(Cl)cc2)OCCCC[C@@H](C)O3)cc1	120*	/	-1	101*	100*	-27	-4
O=C(C[C@H]1CC[C@H]2[C@@H](COC[C@@H](O)CN2Cc2cccc(C(F)(F)F)c2)O1)NCc1ccccc1	-35	/	2	/	/	/	/
COCC#Cc1ccc2c(c1)O[C@@H](CN(C)Cc1ccc3c(c1)OCO3)[C@@H](C)CN([C@H](C)CO)S2(=O)=O	/	-4	1	/	/	/	/
N#C[C@H]1[C@@H](c2ccc(C#CC3CCCC3)cc2)[C@H](CO)N1C(=O)c1cccc(F)c1	/	/	-1	/	/	/	/
Nc1nnc(SCC(=O)Nc2ccccc2Br)s1	/	0	/	/	/	/	/
C=C[C@H]1[C@H](OC2OC(CO)C(O)C(O)C2O)OC=C(C(=O)OC)[C@H]1CCOC(=O)c1cc(O)c(O)c(O)c1 (stereo partly specified)	/	0	/	/	/	/	/
COc1ccc(S(=O)(=O)N(C)C[C@@H]2OCc3cnnn3CCCC(=O)N([C@H](C)CO)C[C@H]2C)cc1	-35	/	-1	/	/	/	/
C[C@H](O)C#Cc1ccc([C@H]2[C@@H](CO)N3CCCCN(C(=O)c4cccc(F)c4)C[C@H]23)cc1	56	/	1	/	/	/	/
O=C(Cc1ccccc1)N1CC[C@@H]2[C@H](CO)Nc3ccc(C#Cc4ccccc4)cc3[C@@H]21	81	/	-3	/	/	/	/
C/C=C/c1ccc([C@H]2[C@H](CO)N(c3nc(CC)cs3)[C@H]2CNC(C)C)cc1	90	/	0	/	/	/	/
COc1ccc(C#Cc2ccc3c(c2)[C@H]2[C@H](CCN2C(=O)c2ccccc2F)[C@H](CO)N3)cc1	?	/	-1	106*	99*	43*	62*
C[C@H](CO)N1C[C@H](C)[C@H](CN(C)CC2CC2)Oc2cc(C#Cc3ccccn3)ccc2S1(=O)=O	21	-5	-2	/	/	/	/
C[C@@H]1CN([C@H](C)CO)S(=O)(=O)c2ccc(C#Cc3ccccc3)cc2O[C@H]1CN(C)S(=O)(=O)c1ccccc1F	129*	0	-2	98*	45	8	?
C[C@H]1CCCCO[C@@H](CN(C)C(=O)Nc2ccc(C(F)(F)F)cc2)[C@@H](C)CN([C@@H](C)CO)C(=O)c2cc(NC(=O)c3ccncc3)ccc2O1	108*	3	-2	109*	67	18	?
Cc1cccc(S(=O)(=O)N2CCCCN3[C@@H](CO)[C@H](c4ccc(C#C[C@H](C)O)cc4)[C@@H]3C2)c1	45	/	0	/	/	/	/
Cc1cccc(-c2noc(CN(C(C)C)S(=O)(=O)c3ccc([N+](=O)[O-])cc3)n2)c1	/	0	/	/	/	/	/
COc1ccc(S(=O)(=O)N(C)C[C@H]2OCCCC[C@H](C)Oc3ccc(NS(=O)(=O)c4ccc(F)cc4)cc3C(=O)N([C@H](C)CO)C[C@H]2C)cc1	69	/	1	/	/	/	/
C[C@H](CO)N1C[C@H](C)[C@H](CN(C)C(=O)CCC(F)(F)F)OCCCC[C@H](C)Oc2ccc(NS(=O)(=O)c3ccc(Cl)cc3)cc2C1=O	103*	/	0	109*	57	-5	7
O=C(NCCCO)C(=O)NCC1COc2ccccc2O1 (stereo unspecified)	/	0	/	/	/	/	/
COc1cccc(NC(=O)Cn2cc(C(=O)C(C)(C)C)c3ccccc32)c1	/	0	/	/	/	/	/
SMILES	T cruzi growth-1	IDH1 mut inh	KDM4C inh	T cruzi growth-2	T cruzi growth-3	NIH3T3 tox	NIH3T3 tox 2
Cc1ccc(Oc2ccc(NC(=O)CN3C(=O)C4C5C=CC(C6CC56)C4C3=O)cc2)cc1 (stereo unspecified)	/	1	/	/	/	/	/
O=C(NCc1cccnc1)c1cnn2c(C(F)(F)F)cc(-c3ccccc3)nc12	/	2	/	/	/	/	/
COc1ccc(NC(=O)Nc2ccc3c(c2)C(=O)N([C@H](C)CO)C[C@@H](C)[C@@H](CN(C)Cc2ccc(C(F)(F)F)cc2)OCCCC[C@H](C)O3)cc1	100*	/	0	85	108*	18	-4
CCCOc1ccc(-c2nc(SCC(=O)O)n[nH]2)cc1	/	1	/	/	/	/	/
C[C@H]1CCCCO[C@@H](CN(C)C(=O)Nc2cccc3ccccc23)[C@@H](C)CN([C@@H](C)CO)C(=O)c2cc(NS(=O)(=O)c3ccc(F)cc3)ccc2O1	109*	0	1	107*	70	-16	0
CO[C@H]1CN(C)C(=O)c2cc(NC(=O)C3CC3)ccc2OC[C@H](C)N(Cc2cc(F)ccc2F)C[C@H]1C	95	0	-3	/	/	/	/
O=C(O)[C@@H]1[C@@H](CO)[C@@H]2Cn3c(ccc(C4=CCCCC4)c3=O)[C@@H]2N1Cc1ccccc1F	10	/	-1	/	/	/	/
Cc1ccc(S(=O)(=O)Nc2ccc3c(c2)C(=O)N([C@@H](C)CO)C[C@H](C)[C@@H](CN(C)C(=O)Cc2ccccc2)OCCCC[C@@H](C)O3)cc1	?	2	-3	106*	64	-28	-4
O=C(O)C[C@@H]1C[C@H]2c3cc(NC(=O)Nc4ccccc4F)ccc3O[C@H]2[C@H](CO)O1	/	-2	3	/	/	/	/
COc1ccccc1CNc1nc2nc(C)cc(C)n2n1	/	9	/	/	/	/	/
Clc1ccc2c(c1)nc(SCc1nnc(-c3ccccc3)o1)n2C1CCCCC1	/	0	/	/	/	/	/
C[C@H](CO)N1C[C@H](C)[C@@H](CN(C)S(=O)(=O)c2ccc(C#N)cc2)OCc2ccccc2-c2c(n(C)c3ccccc23)C1=O	?	/	-1	112*	71	14	19
O=C(COc1ccccc1)Nc1scc2c1c(=O)oc1ccccc12	/	0	/	/	/	/	/
COc1cccc(NC(=O)N(C)C[C@H]2Oc3cc(-c4ccccc4OC)ccc3S(=O)(=O)N([C@H](C)CO)C[C@@H]2C)c1	/	0	3	/	/	/	/
C[C@@H]1CN([C@@H](C)CO)C(=O)c2cc(NC(=O)Nc3ccc(C(F)(F)F)cc3)ccc2O[C@@H](C)CCCCO[C@H]1CN(C)S(=O)(=O)c1ccc(Cl)cc1	103*	0	1	110*	109*	-15	15
C[C@@H]1CN([C@H](C)CO)C(=O)Cc2cc(NC(=O)Cc3cn(C)c4ccccc34)ccc2O[C@@H]1CN(C)Cc1ccccc1	100*	/	7	104*	46	14	40*
